For series [1], the species on record is Mus musculus. Description: animal or person. It is filed as functional. To be noted: CD-1 Charles River, sc.
Series [2] has as its system Mus musculus. Description: Ratio of ED50 for inhibition of phenyl-p-benzoquinine-induced writhing in po dosed CD-1 Charles River mouse to ED50 for inhibition of phenyl-p-benzoquinine-induced writhing in sc dosed CD-1 Charles River mouse. It is filed as functional. A digest of the protocol: (§1)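 Writhing ED50s came from male CD-1 mice, ten per dose, tested at peak time after sc or po dosing, with four doses plus a vehicle control (water with Tween 80) in randomized order. Writhes were counted for 10 min, beginning 5 min after 0.125% phenyl-p-benzoquinone. ED50 was estimated by linear regression of percent inhibition, and ratios were formed from these ED50s.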

The subject of series [3] is Mus musculus. Description: Analgesic activity in po dosed CD-1 Charles River mouse assessed as inhibition of phenyl-p-benzoquinine-induced writhing administered 15 to 90 mins prior to phenyl-p-benzoquinine challenge measured after 5 mins. In kind it is functional.
Series [4] deals with Mus musculus. Description: Analgesic activity in sc dosed CD-1 Charles River mouse measured for 15 to 60 mins by tail flick test relative to control. In kind it is functional.
Series [5] concerns Mus musculus. Kind of series: Analgesic activity in CD-1 Charles River mouse at 25 mg/kg, sc measured for 15 to 60 mins by tail flick test relative to control. In kind it is functional. To be noted: route subcutaneous. A digest of the protocol:
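Male CD-1 mice, ten per group, were restrained and given an intense light-beam stimulus, and tail-flick latency was recorded. Two baseline readings were taken. Mice were excluded if their readings differed by more than 1 s or if including them would widen the group spread beyond 3 s. A cutoff was set from the baselines. Drug was given sc (vehicle 10 mL/kg), and mice were tested at 15, 30, 45 and 60 min. Responses beyond the cutoff counted as analgesia, reported as percent.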

In series [6] the test system is Mus musculus. Description: Potency index, ratio of propoxyphene ED50 to compound ED50 for inhibition of phenyl-p-benzoquinine-induced writhing in po dosed CD-1 Charles River mouse. In kind it is functional. A digest of the protocol: as §1
The test system of series [7] is Mus musculus. Description: Potency index, ratio of propoxyphene ED50 to compound ED50 for inhibition of phenyl-p-benzoquinine-induced writhing in sc dosed CD-1 Charles River mouse. In kind it is functional. A digest of the protocol:
as §1

Series [8] has as its system Mus musculus. Kind of series: Analgesic activity in CD-1 Charles River mouse assessed as inhibition of phenyl-p-benzoquinine-induced writhing at 25 mg/kg, sc administered 15 to 90 mins prior to phenyl-p-benzoquinine challenge measured after 5 mins relative to control. In kind it is functional. The settings on record: route subcutaneous. A digest of the protocol:
(§2)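 Male CD-1 Charles River mice (18-24 g), five per group, were given the drug 15, 30, 60 and 90 min before an injection of 0.125% phenyl-p-benzoquinone in 5% aqueous ethanol. The vehicle was distilled water with a few drops of Tween 80. Writhes were counted for 10 min, starting 5 min after the injection, with mice held singly in beakers. The read-out was percent inhibition of writhes versus vehicle-treated mice.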

For series [9], the system named is Mus musculus. Description: Analgesic activity in CD-1 Charles River mouse assessed as inhibition of phenyl-p-benzoquinine-induced writhing at 25 mg/kg, po administered 15 to 90 mins prior to phenyl-p-benzoquinine challenge measured after 5 mins relative to control. In kind it is functional. A digest of the protocol:
as §2

Series [10] deals with Mus musculus. Description: Analgesic activity in po dosed CD-1 Charles River mouse measured for 15 to 60 mins by tail flick test relative to control. It is filed as functional.
The nature of series [11]: Ratio of ED50 for neurotoxicity in CD-1 Charles River mouse by rotarod test to ED50 for inhibition of phenyl-p-benzoquinine-induced writhing in CD-1 Charles River mouse. The settings on record: CD-1, mouse, in vivo; read-out: Ratio ED50. In kind it is toxicity, organism-based.
For series [12], the system named is Mus musculus. Kind of series: Analgesic activity in CD-1 Charles River mouse assessed as inhibition of phenyl-p-benzoquinine-induced writhing at 5 mg/kg, po administered 15 to 90 mins prior to phenyl-p-benzoquinine challenge measured after 5 mins relative to control. It is filed as functional. A digest of the protocol:
as §2

The structures appear in SMILES notation.

`Br.CN1CCC2(CC1)C(=O)c1cc(Cl)ccc1Oc1ccccc12`: the figures for the ED50 in series [1], in series [3] and in series [4] were 3.5 mg/kg, 5.2 mg/kg and 13.2 mg/kg, respectively. Also, the “Ratio ED50” value in [2] is on record as 1.5.
In the case of `Br.CN1CCC2(CC1)C(=O)c1ccccc1Oc1ccccc12`, the ED50 in series [1] was found to be 5.2 mg/kg. For the same molecule, in [5], the Activity is given as 13%.
In the same order, the values of `Br.O=C1c2cc(Cl)ccc2Oc2ccccc2C12CCN(CCO)CC2` are 7 mg/kg and 30%.
`Br.CN1CCC2(CC1)C(=O)c1cc(F)ccc1Oc1ccccc12`: the ED50 in series [1] was 1.9 mg/kg; in [3] it was 2 mg/kg. The “Ratio ED50” value in series [2] was 1; in series [6] it was 10; in series [7] it was 2. Moreover, in series [5], the Activity was 30%.
In the case of `Br.O=C1c2ccccc2Oc2ccccc2C12CCN(CCCOc1ccccc1)CC2`, the Activity in series [5] is reported as 20%. Besides, the inhibition in vivo at 25 mg/kg in series [8] turned out to be 55%.
As to `Br.O=C1c2ccccc2Oc2ccccc2C12CCNCC2`, the ED50 was 1.7 mg/kg in series [1] and 7.5 mg/kg in series [3]. Moreover, in series [2], the “Ratio ED50” value came to 4.5. This molecule also had an Activity in [5] of 60%.
Take `Br.O=C1c2ccccc2Oc2ccccc2C12CCN(CCc1ccccc1)CC2`: the ED50 in series [1] amounted to 21 mg/kg. Besides, the Activity in series [5] amounted to 40%.
For the molecule `CN1CC[C@]23c4c5ccc(O)c4O[C@H]2[C@@H](O)C=C[C@H]3[C@H]1C5.CN1CC[C@]23c4c5ccc(O)c4O[C@H]2[C@@H](O)C=C[C@H]3[C@H]1C5.O=S(=O)(O)O`, in series [1], the ED50 worked out at 0.36 mg/kg.
The molecule `Br.O=C(CCCN1CCC2(CC1)C(=O)c1cc(Cl)ccc1Oc1ccccc12)c1ccc(F)cc1` had an Activity in series [5] of 20%. In addition, the inhibition in vivo at 25 mg/kg in [8] turned out to be 49%.
In the same order, the values of `Br.C#CCN1CCC2(CC1)C(=O)c1ccccc1Oc1ccccc12` are 20% and 57%.
In the same order, the values of `C#CCN1CCC2(CC1)C(=O)c1cc(Cl)ccc1Oc1ccccc12` are 10% and 32%.
As for `Br.CCCN1CCC2(CC1)C(=O)c1cc(Cl)ccc1Oc1ccccc12`, the Activity in [5] was 10%. Further, the inhibition in vivo at 25 mg/kg in [8] came out at 22%.
As to `CCC(=O)O[C@](Cc1ccccc1)(c1ccccc1)[C@H](C)CN(C)C` [PROPOXYPHENE], the ED50 turned out to be 3.9 mg/kg in [1] and 24.6 mg/kg in series [3]. In addition, the “Ratio ED50” value in [2] is on record as 6.3.
`Br.O=C1c2cc(Cl)ccc2Oc2ccccc2C12CCNCC2`: the results for the ED50 in [1], in series [3] and in series [4] were 3.7 mg/kg, 7.7 mg/kg and 12 mg/kg, respectively. Besides, the “Ratio ED50” value in series [2] came out at 2.
Regarding `CC(C)=CCN1CCC2(CC1)C(=O)c1cc(Cl)ccc1Oc1ccccc12`, the inhibition in vivo at 25 mg/kg in series [8] came out at 42%.
Molecule `Br.O=C1c2ccccc2Oc2ccccc2C12CCN(CC1CC1)CC2` registered an ED50 in series [1] of 6 mg/kg. Moreover, in series [9], the inhibition in vivo at 25 mg/kg turned out to be 59%.
The molecule `CC(C)=CCN1CC[C@]2(C)c3cc(O)ccc3C[C@H]1[C@H]2C` [(+)-PENTAZOCINE] showed an ED50 in series [1] of 2.4 mg/kg.
Turning to `Cl.O=C1c2cc(F)ccc2Oc2ccccc2C12CCNCC2`, the figures for the ED50 in series [1], in series [10] and in series [3] were 1.6 mg/kg, 51.4 mg/kg and 2.2 mg/kg, respectively. Further, the entries for the “Ratio ED50” value in series [2], in series [6] and in [7] were 1, 10 and 2, respectively. Also, the selectivity ratio in series [11] was 17.6. The Activity in series [5] is reported as 75%.
Regarding `Br.C=CCN1CCC2(CC1)C(=O)c1cc(Cl)ccc1Oc1ccccc12`, the Activity in series [5] was 10%. Besides, the inhibition in vivo at 25 mg/kg in series [8] was 37%.
In the same order, the values of `O=C1c2cc(Cl)ccc2Oc2ccccc2C12CCN(CCc1ccccc1)CC2` are 0% and 30%.
For the molecule `Br.O=C1c2ccccc2Oc2ccccc2C12CCN(CCO)CC2`, in series [1], the ED50 worked out at 2.8 mg/kg. In series [5], this molecule returned an Activity of 40%.
Consider `Br.CCN1CCC2(CC1)C(=O)c1cc(Cl)ccc1Oc1ccccc12`, for which the Activity in series [5] is 0%. Moreover, the inhibition in vivo at 25 mg/kg in series [8] stood at 67%.
In the same order, the values of `O=C1c2cc(Cl)ccc2Oc2ccccc2C12CCN(CCCOc1ccccc1)CC2` are 0% and 54%.
`Br.O=C(CCCN1CCC2(CC1)C(=O)c1ccccc1Oc1ccccc12)c1ccc(F)cc1`: in series [12], the inhibition in vivo at 5 mg/kg came out at 67%. The molecule further gave an Activity in series [5] of 60%.
In turn, `Br.O=C1c2cc(Cl)ccc2Oc2ccccc2C12CCN(CC1CC1)CC2` yielded an Activity in [5] of 0%. In [8], the inhibition in vivo at 25 mg/kg turned out to be 31%.

(Values after ChEMBL document CHEMBL3244352, “Synthesis and analgesic activity of some spiro[dibenz[b,f]oxepin-10,4'-piperidine] derivatives” (J Med Chem, 1979).)
